Experimental findings from ChEMBL document CHEMBL5038573, “Total Synthesis of Laucysteinamide A, a Monomeric Congener of Somocystinamide A” (J Nat Prod, 2021) are described below.

Molecules are shown by their SMILES.

The test system of one series is NCI-H460. The series is described as follows: Cytotoxicity against human NCI-H460 cells assessed as cell growth inhibition incubated for 48 hrs by MTT assay. It counts as functional, cell-based. The procedure, abridged:
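NCI-H460 cells seeded at 6.66 × 10³ cells/mL in RPMI 1640 with FBS and grown 24 h (37 °C, 5% CO₂). Nine half-log dilutions (top 127–300 μM) added, final 1% v/v DMSO and PEG400, six replicates per concentration. After 48 h, MTT for 25 min, then dissolved in DMSO and read at 570 and 630 nm.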

Series [1] is described as follows: (§1) Toxicity in brine shrimp assessed as induction of lethality incubated for 24 hrs by microscopic analysis. To be noted: Artemia salina (brine shrimp). The format is organism-based, Artemia salina.
The next series deals with Artemia salina. The description is as §1. The format is organism-based.
Another series concerns A549. The series is described as follows: Cytotoxicity against human A549 cells assessed as cell growth inhibition incubated for 48 hrs by MTT assay. It counts as functional, cell-based. To be noted: A549, 48 h. In general terms: Formazan colour is commonly taken as a measure of viable cells.
The mark [2] stands for this setting: Homo sapiens, NCI-H460, 48 h, read-out: IC50.

By IC50 is commonly meant the point on the concentration scale where inhibition reaches its midpoint. Turning to `C=CC/C=C/N(C)C(=O)c1ccccc1`, the IC50 in the series on NCI-H460 (setting [2]) was greater than 300 µM. Besides, the IC50 at 24 h in series [1] is greater than 100 µM.

Consider `C=CC/C=C/N(C)C(=O)CCCCCCCCCC/C=C/[C@@H]1CSC(C)=N1`, for which the IC50 in the series on NCI-H460 (setting [2]) stood at 20 µM. For the same molecule, in series [1], the IC50 at 24 h is greater than 100 µM.

Take `C=CC/C=C/N(C)C(=O)CCC`: the half-maximal inhibitory concentration (IC50) in the series with NCI-H460 (setting [2]) is greater than 248 µM. For the same molecule, the IC50 at 24 h in series [1] was greater than 100 µM.

Regarding `CCC/C=C/N(C)C(=O)CCCCCCCCCC/C=C/[C@@H]1CSC(C)=N1`, the IC50 in the series on NCI-H460 (setting [2]) was 33 µM; in the series on Artemia salina, “Not Active”.

In the case of `C=CC/C=C/N(C)C(=O)CCCCCCCC/C=C/[C@H](CSSC[C@@H](/C=C/CCCCCCCCC(=O)N(C)/C=C/CC=C)NC(C)=O)NC(C)=O`, the IC50 entry with NCI-H460 (nci-h460) is “Not Active”; in the series with A549 it was 0.046 µM. Also, in series [1], the IC50 at 24 h is greater than 130 µM.
